Reference: ChEMBL document CHEMBL5096209, “Structure-Activity Studies of 3,9-Diazaspiro[5.5]undecane-Based γ-Aminobutyric Acid Type A Receptor Antagonists with Immunomodulatory Effect” (J Med Chem, 2021)
Calls of active or inactive are those of the source. The calls are words filed in the database; no cut-off is given here.

Key:
[1] = target: GABA-A receptor; anion channel; assay: Displacement of [3H]-muscimol from rat cortical synaptic membrane GABAA receptor assessed as inhibition constant by microscint-scintillation method; assay type: cell membranes, Cortex
Summary of the method: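 Rat cortical synaptic membranes, washed repeatedly in 50 mM Tris-HCl pH 7.4, 70–80 μg protein. Incubated at 0 °C with 5 nM [3H]-muscimol (final) and a range of test concentrations, then filtered and counted by scintillation. Nonspecific binding defined with 1.0 mM GABA. IC50 converted to Ki by Cheng–Prusoff, triplicate, three independent experiments.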

[2] = Induction of cell proliferation of human CD8-positive T cells at 100 uM measured after 96 hrs by flow cytometry analysis relative to control; assay type: functional
Summary of the method: (§1)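 Rescue format on human PBMC. Cells were CFSE-labelled (5 μM), stimulated with anti-CD3 OKT3 at 100 pg/mL, and treated with alprazolam 33 μM plus test agent at 100 μM. Culture ran 96 h. Proliferating CD4+ and CD8+ T cell percentages were measured by flow cytometry. Vehicle controls (methanol, DMSO) were included. n≥6 independent experiments; one-way ANOVA with Tukey.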

CD4+ve Th [3] = assay: Induction of cell proliferation of human CD4+ve Th cells at 100 uM measured after 96 hrs by flow cytometry analysis relative to control; assay type: functional; summary of the method: as §1
[4] = Antiproliferative activity against human CD4+ve T cells at 33 uM measured after 96 hrs by flow cytometry analysis relative to control; assay type: functional, CD4+ve Th
Summary of the method: (§2)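 Human PBMC were isolated from leukocyte cones by density gradient centrifugation and frozen. After overnight high-density culture at 1×10^7 cells/ml, cells were labelled with 5 μM CFSE for 10 min at room temperature and stimulated with soluble anti-CD3 (OKT3) at 100 pg/mL. Culture ran 96 h. Proliferating CD4+ and CD8+ cells were scored by CFSE flow cytometry against a PBS control. n≥6 independent experiments; one-way ANOVA with Tukey.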

[5] = Antiproliferative activity against human CD8-positive T cells at 33 uM measured after 96 hrs by flow cytometry analysis relative to control; assay type: functional, CD8-positive T cell; summary of the method: as §2
CD4+ve Th [6] = assay: Antiproliferative activity against mouse CD4+ve Th cells at 100 uM measured after 48 hrs by flow cytometry analysis; assay type: functional, cell-based
Summary of the method: (§3)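 Splenocytes came from female wild-type BALB/c mice and were red-cell lysed. They were labelled with 5 μM CFSE for 10 min at room temperature and activated with soluble anti-mouse CD3 (145.2C11) at 33 ng/mL. Culture ran 48 h in RPMI with 10% FCS and 2 μM 2-mercaptoethanol. Percent proliferating CD4+ and CD8+ cells was read by flow cytometry. n≥6 independent experiments; one-way ANOVA with Tukey.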

CD8-positive T cell = assay: Antiproliferative activity against mouse CD8-positive T cells at 100 uM measured after 48 hrs by flow cytometry analysis; assay type: functional, cell-based; summary of the method: as §3

| Compound | Ki [1] [nM] | other results |
| --- | --- | --- |
| Cc1cccc(CN2CCC3(CCNCC3)CC2)c1 | > 200000 |  |
| Nc1ccc(C(=O)N2CCC3(CCNCC3)CC2)cc1 | 710 | pKi [1]: 6.16 |
| O=C(c1ccccc1Br)N1CCC2(CCNCC2)CC1 | 2700 |  |
| O=C(c1ccc(OCc2ccccc2)cc1)N1CCC2(CCNCC2)CC1 | 1000 |  |
| O=C(c1ccc(C(F)(F)F)cc1)N1CCC2(CCNCC2)CC1 | 2200 |  |
| O=C(c1cccc(Br)c1)N1CCC2(CCNCC2)CC1 | 300 |  |
| Brc1ccc(CN2CCC3(CCNCC3)CC2)cc1 | 27000 |  |
| COC(=O)N1CCC2(CCNCC2)CC1 | 37000 |  |
| O=C(c1cccc(O)c1)N1CCC2(CCNCC2)CC1 | 340 | pKi [1]: 6.49 |
| O=C(c1cccc([N+](=O)[O-])c1)N1CCC2(CCNCC2)CC1 | 1500 |  |
| O=C(c1ccc(O)cc1)N1CCC2(CCNCC2)CC1 | 860 | pKi [1]: 6.08 |
| O=C(c1ccc(Br)cc1)N1CCC2(CCNCC2)CC1 | 230 |  |
| Nc1cccc(C(=O)N2CCC3(CCNCC3)CC2)c1 | 1200 |  |
| Cc1ccccc1C(=O)N1CCC2(CCNCC2)CC1 | 4200 |  |
| O=C(c1ccccc1)N1CCC2(CCNCC2)CC1 | 1400 |  |
| O=C(c1ccc([N+](=O)[O-])cc1)N1CCC2(CCNCC2)CC1 | 9400 |  |
| C[N+]1(C)CCc2cc3c(cc2[C@H]1[C@@H]1OC(=O)c2c1ccc1c2OCO1)OCO3.[I-] |  | Activity [2]: 20%; Activity (CD4+ve Th [3]): 20% |
| Cc1nnc2n1-c1ccc(Cl)cc1C(c1ccccc1)=NC2 [ALPRAZOLAM] |  | Activity [4]: 35.7%; Activity [5]: 34.8%; Activity (CD4+ve Th [6]): Active; Activity (CD8-positive T cell): Active |
| CC(=O)N1CCC2(CCNCC2)CC1 | > 100000 |  |
| O=C(c1cccc(OCc2cccs2)c1)N1CCC2(CCNCC2)CC1 | 1000 |  |
| O=C(c1cccc(OCc2ccccc2)c1)N1CCC2(CCNCC2)CC1 | 1000 |  |
